Experimental data from different studies.
Lines come from different studies, so protocols differ.
Target: Tyrosine-protein kinase receptor UFO (AXL, Homo sapiens, UniProt P30530)

O=C(Nc1ccc(Oc2ccc(F)cc2)cc1)N1CCc2ncccc2[C@H]1c1ccc(F)cc1 — remaining binding (cell-free assay, competition with immobilised ligand; 1 µM): 77%
CCN(CC)CCNC(=O)c1c(C)[nH]c(/C=C2\C(=O)Nc3ccc(Cl)cc32)c1C — remaining activity (enzyme activity, inhibitor; 0.5 µM): 25.2%
CNC(=O)c1cc(Oc2ccc(NC(=O)Nc3ccc(Cl)c(C(F)(F)F)c3)cc2)ccn1 — inhibition (enzyme activity, inhibitor; 10 µM): 68%
O=C1Nc2ccc(Cl)cc2C1=Cc1cc(Cl)c(O)c(Cl)c1 — remaining signal (cell-free assay; 0.5 µM): 106%
CCN(CC)CCNC(=O)c1c(C)[nH]c(/C=C2\C(=O)Nc3ccc(F)cc32)c1C — remaining activity (enzyme activity, inhibitor; 1 µM): 7%
CNCc1ccc(-c2cc(-c3nc(-c4ccc(S(=O)(=O)C(C)C)cc4)cnc3N)on2)cc1 — inhibition (enzyme activity, inhibitor; 2 µM): 75%
N#CCCc1ccc2c(c1)-c1[nH]c3ccc([N+](=O)[O-])cc3c1CC(=O)N2 — remaining signal (cell-free assay; 0.5 µM): 95.5%
Cc1c(C(=O)O)cc(-c2ccc(C3CCNCC3)cc2)c2ccc(-c3ccc(C(F)(F)F)cc3)cc12 — remaining binding (binding, competition with immobilised ligand; 1 µM): 100%
O=C(Nc1cnn(-c2csc(C(=O)NC3COC3)c2)c1)Nc1c(F)cccc1Cl — remaining activity (enzyme activity, inhibitor; 5 µM): 73%
Cc1ccc(NC(=O)c2ccc(C)c(C(F)(F)F)c2)cc1C#Cc1nn(C2CCC(O)CC2)c2ncnc(N)c12 (centres unmarked) — remaining signal (cell-free assay; 10 µM): 56%
Cc1nc(Cc2cccc(C(F)(F)F)c2)sc1-c1ccc(C(N)=O)nc1 — remaining binding (binding, competition with immobilised ligand; 1 µM): 100%
CNC(=O)c1cc2c(Oc3ccc(NC(=O)C4(C(=O)Nc5ccc(F)cc5)CC4)cc3)ccnc2cc1OC — inhibition (enzyme activity, inhibitor, radiometric; 1 µM): 87%
Cc1cc(NC(=O)c2cccc3cc(-c4cccc5[nH]nc(N)c45)ccc23)ccc1F — activity vs control (enzyme activity, inhibitor; 0.1 µM): 113%
CS(=O)(=O)CCNCc1ccc(-c2ccc3ncnc(Nc4ccc(OCc5cccc(F)c5)c(Cl)c4)c3c2)o1 — remaining signal (cell-free assay; 0.5 µM): 96.2%
CC(C)(C)c1nc(-c2cccc(NS(=O)(=O)c3c(F)cccc3F)c2F)c(-c2ccnc(N)n2)s1 — remaining activity (enzyme activity, inhibitor, radiometric; 1 µM): 75%
O=C(Nc1cccnn1)N1CCC(=Cc2cccc(Oc3ccc(C(F)(F)F)cn3)c2)CC1 — remaining binding (cell-free assay, competition with immobilised ligand; 1 µM): 100%
Cc1cnc(NC2CCOCC2)nc1-n1cnc(C(=O)NC(CN)c2cc(F)cc(Cl)c2)c1 (centres unmarked) — remaining activity (enzyme activity, inhibitor, radiometric; 1 µM): 103%
CCN(CC)CCNC(=O)c1c(C)[nH]c(/C=C2\C(=O)Nc3ccc(F)cc32)c1C — inhibition (enzyme activity, inhibitor; 0.3 µM): 75%
COc1cc(Nc2c(C#N)cnc3cc(OCCCN4CCN(C)CC4)c(OC)cc23)c(Cl)cc1Cl — remaining signal (cell-free assay; 0.5 µM): 37.6%
CCN(CC)c1ccc(C2=NNC(=O)CC2C)cc1[N+](=O)[O-] (centres unmarked) — remaining activity (enzyme activity, inhibitor; 10 µM): 94%
COc1ccc2cc(OCC3(C(=O)O)CN(C(=O)c4ccc(F)cc4)C3)ccc2c1 — remaining binding (cell-free assay, competition with immobilised ligand; 1 µM): 100%
C=CC(=O)Nc1cc(Nc2nccc(Nc3cc(Cl)c(F)cc3C(C)(C)O)n2)c(OC)cc1N1CC[C@@H](N(C)C)C1 — inhibition (enzyme activity, inhibitor; 1 µM): 16%
Cc1[nH]c(/C=C2\C(=O)Nc3ccc(F)cc32)c(C)c1C(=O)N[C@H]1CCN(C(=O)N(C)C)C1 — remaining activity (enzyme activity, inhibitor; 1 µM): 43%
Cc1ccc(C(=O)Nc2ccc(CN3CCN(C)CC3)c(C(F)(F)F)c2)cc1C#Cc1cnc2cccnn12 — remaining activity (enzyme activity; 23.5 nM): 45%
CCC(=O)N[C@@H]1CC[C@H](C(=O)N(C)c2ccc(-c3nc4ccccc4o3)cc2)C1 — remaining binding (cell-free assay, competition with immobilised ligand; 1 µM): 100%
CCCOc1ccc(OC)c(F)c1C(=O)c1ccc(C(=O)N[C@@H]2CNC[C@H]2NC(=O)c2ccc3[nH]ncc3c2)cc1 — remaining activity (enzyme activity, inhibitor; 10 µM): 23%
CN([C@@H]1CCc2c(CC(=O)O)c3ccccc3n2C1)S(=O)(=O)c1ccc(F)cc1 — remaining binding (cell-free assay, competition with immobilised ligand; 1 µM): 100%
CC(C)(O)[C@H]1CC[C@H](Nc2ccc3ncc(-c4cccc(C(F)(F)F)c4)n3n2)CC1 — remaining activity (enzyme activity, inhibitor; 1 µM): 78%
Cc1ccc(Nc2nccc(N(C)c3ccc4c(C)n(C)nc4c3)n2)cc1S(N)(=O)=O — remaining signal (cell-free assay; 0.5 µM): 78.1%
COc1cc2ncnc(Nc3ccc(Oc4ccccc4)c(C)c3C)c2cc1OC — inhibition (enzyme activity, inhibitor; 1 µM): -3%
CN(C)C(=O)Cn1cc(-c2nc([C@@](C)(c3ccc(-c4cnc(N)nc4)cc3)C3CC3)no2)cn1 — remaining binding (cell-free assay, competition with immobilised ligand; 1 µM): 98%
COc1cc2c(Nc3ccc(Br)cc3F)ncnc2cc1OCC1CCN(C)CC1 — remaining signal (cell-free assay; 0.5 µM): 55%
